In brackets after ≈: the same amount, converted by molar mass.
What was measured:
[1] = tested on: Candida albicans; test: Minimum inhibitory concentration against Candida albicans at a pH of 5.7 using SDB medium; format: functional
Method in brief: (§1)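 Broth dilution in Sabouraud dextrose broth, pH 5.7. Compounds dissolved in DMSO or ethanol, serially diluted in medium, inoculated and incubated at 27 °C. Wells read visually at 48 h. MIC is the lowest concentration giving complete growth inhibition.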

[2] = tested on: Candida albicans; test: Minimum inhibitory concentration against Candida albicans using eagles minimum essential medium (EMEM); format: functional
Method in brief: (§2)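 Candida MICs in Eagle's minimum essential medium, pH 7.0. Compounds in DMSO or ethanol were serially diluted in medium, inoculated and incubated at 37 °C under CO₂. […] The summary value is the geometric mean of the MICs across strains.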

[3] = tested on: Candida albicans; test: Minimum inhibitory concentration against Candida stellatoidea at a pH of 5.7 using SDB medium; format: functional; method in brief: as §1
[4] = tested on: Candida; test: Compound is evaluated for geometric mean of MIC values of Candida species; format: functional; design: unit not given beside the values
[5] = tested on: Candida tropicalis; test: Minimum inhibitory concentration against Candida tropicalis at a pH of 5.7 using SDB medium; format: functional; method in brief: as §1
[6] = tested on: Candida tropicalis; test: Minimum inhibitory concentration against Candida tropicalis using eagles minimum essential medium (EMEM); format: functional; method in brief: as §2
[7] = tested on: Arthrodermataceae; test: Compound is evaluated for geometric mean of MIC values of dermatophytes; format: functional; design: unit not given beside the values
Method in brief: (§3)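 Dermatophyte isolates tested by serial broth dilution in SDB, pH 5.7. Compound stocks in DMSO or ethanol, incubated at 27 °C, and growth read visually at 72 h. MIC is the lowest concentration with no visible growth. The summary value is the geometric mean of the MICs across the organisms.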

[8] = tested on: Cricetinae gen. sp.; test: Inhibition of Vaginal Candida (C-60 strain) infection in Hamsters, estimated as Percent Area under curve at 0.05 % concentration after 4 days of administration; format: functional, Cricetulus griseus
Method in brief: (§4)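 Hamster vaginal C. albicans infection (strains C43 or C60; 10 animals per compound). From day 5 post-infection, a cotton pellet holding 0.15 mL of 0.05% or 0.01% (w/w) compound in EtOH–PEG 400–glycerol (10:45:45) was inserted once daily for 4 or 8 days. Vaginal swabs were filtered and the filters cultured on SDA at 37 °C for 48 h. Read-out was the area under the % negative cultures versus time curve.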

[9] = tested on: Microsporum canis; test: Minimum inhibitory concentration against Microsporum canis at a pH of 5.7 using SDB medium; format: functional; method in brief: as §3
[10] = tested on: Trichophyton benhamiae; test: Minimum inhibitory concentration against Trichophyton mentagrophytes at a pH of 5.7 using SDB medium; format: functional, Arthroderma benhamiae; method in brief: as §3
[11] = tested on: Trichophyton rubrum; test: Minimum inhibitory concentration against Trichophyton rubrum at a pH of 5.7 using SDB medium; format: functional; method in brief: as §3
[12] = Geometric mean for the above three species of Candida, tested in EMEM medium; format: functional; method in brief: as §2
[13] = tested on: Candida albicans; test: Minimum inhibitory concentration against Candida stellatoidea using eagles minimum essential medium (EMEM); format: functional; method in brief: as §2
[14] = tested on: Candida parapsilosis; test: Minimum inhibitory concentration against Candida parapsilosis at a pH of 5.7 using SDB medium; format: functional; details: Lodderomyces parapsilosis; method in brief: as §1
[15] = tested on: Cricetinae gen. sp.; test: Inhibition of Vaginal Candida (C-60 strain) infection in Hamsters, estimated as Percent Area under curve at 0.01 % concentration after 4 days of administration; format: functional, Cricetulus griseus; method in brief: as §4
[16] = tested on: Epidermophyton floccosum; test: Minimum inhibitory concentration against Epidermophyton floccosum at a pH of 5.7 using SDB medium; format: functional; method in brief: as §3
[17] = tested on: Nannizzia gypsea; test: Minimum inhibitory concentration against Microsporum gypseum at a pH of 5.7 using SDB medium; format: functional; method in brief: as §3
[18] = species: Cavia porcellus; test: Lession score which is determined as number of animals minus days to become negative; format: functional
Method in brief: (§5)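 Guinea pigs (5 per compound) infected with T. mentagrophytes D24 by swabbing a homogenate onto shaven, abraded skin. From day 4 post-infection, 0.25% (w/v) compound in EtOH–PEG 400–glycerol (10:45:45) was rubbed in topically twice daily for 10 days. Hair samples were cultured on SDA at 27 °C for up to 16 days. Read-outs were the % negative cultures and the day each animal became culture-negative.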

[19] = tested on: Cavia porcellus; test: In vivo inhibition of topical Trichophyton infection in Guinea Pig after drug administration; format: functional; method in brief: as §5
[20] = tested on: Cavia porcellus; test: In vivo inhibition of topical Trichophyton infection in Guinea Pig during drug administration; format: functional; method in brief: as §5
[21] = tested on: Cricetinae gen. sp.; test: Inhibition of Vaginal Candida (C-60 strain) infection in Hamsters, estimated as Percent Area under curve at 0.05 % concentration after 8 days of administration; format: functional, Cricetulus griseus; method in brief: as §4
[22] = tested on: Cricetinae gen. sp.; test: Inhibition of Vaginal Candida (C-43 strain) infection in Hamsters, estimated as Percent Area under curve at 0.05 % concentration after 8 days of administration; format: functional, Cricetulus griseus; method in brief: as §4

Fc1ccc(C2(Cn3ccnc3)OCc3ccccc32)c(F)c1 (stereo not given)
MIC [1]: > 64 µg/mL | MIC [2]: < 0.031 µg/mL | MIC [3]: > 64 µg/mL | Geometric mean [4]: 48 | MIC [5]: 64 µg/mL (≈ 205 µM) | MIC [6]: < 0.031 µg/mL | Geometric mean [7]: 2.5 | Inhibition [8]: 88% | MIC [9]: 2 µg/mL (≈ 6.4 µM) | MIC [10]: 0.5 µg/mL (≈ 1.6 µM) | MIC [11]: 16 µg/mL (≈ 51.2 µM) | Geometric mean [12]: < 0.02 | MIC [13]: < 0.031 µg/mL | MIC [14]: 0.25 µg/mL (≈ 0.8 µM) | Inhibition [15]: 69%

Clc1ccc(C2(Cn3ccnc3)OCCc3ccccc32)cc1 (stereo not given)
MIC [1]: 64 µg/mL (≈ 197 µM) | MIC [2]: < 0.031 µg/mL | MIC [3]: 64 µg/mL (≈ 197 µM) | Geometric mean [4]: 51 | MIC [5]: 64 µg/mL (≈ 197 µM) | MIC [6]: < 0.031 µg/mL | Geometric mean [7]: <0.22 | MIC [16]: < 0.031 µg/mL | MIC [9]: 1 µg/mL (≈ 3.08 µM) | MIC [10]: 0.125 µg/mL (≈ 0.385 µM) | MIC [11]: 0.25 µg/mL (≈ 0.77 µM) | Geometric mean [12]: < 0.02 | MIC [13]: < 0.031 µg/mL | MIC [14]: 2 µg/mL (≈ 6.16 µM) | MIC [17]: 1 µg/mL (≈ 3.08 µM)

Clc1ccccc1C(c1ccccc1)(c1ccccc1)n1ccnc1 [CLOTRIMAZOLE]
Lesion score [18]: 5 | Culture negative [19]: 87% | Culture negative [20]: 75% | Inhibition [21]: 34%

OC1OC(Cn2cncn2)(c2ccc(Cl)cc2)c2ccccc21 (stereo not given)
MIC [1]: > 64 µg/mL | MIC [3]: > 64 µg/mL | MIC [5]: > 64 µg/mL | Geometric mean [7]: >54 | MIC [16]: 8 µg/mL (≈ 24.4 µM) | MIC [9]: > 64 µg/mL | MIC [10]: > 64 µg/mL | MIC [11]: 64 µg/mL (≈ 195 µM) | MIC [14]: 32 µg/mL (≈ 97.6 µM) | MIC [17]: > 64 µg/mL

Clc1ccc(C2(Cn3ccnc3)OCc3c(Cl)cc(Cl)cc32)c(Cl)c1 (stereo not given)
MIC [1]: 8 µg/mL (≈ 19.3 µM) | MIC [2]: 2 µg/mL (≈ 4.83 µM) | MIC [3]: 4 µg/mL (≈ 9.66 µM) | Geometric mean [4]: 4.9 | MIC [5]: 8 µg/mL (≈ 19.3 µM) | MIC [6]: 2 µg/mL (≈ 4.83 µM) | Geometric mean [7]: 9.5 | Inhibition [22]: <30% | MIC [9]: 8 µg/mL (≈ 19.3 µM) | MIC [10]: 8 µg/mL (≈ 19.3 µM) | MIC [11]: 8 µg/mL (≈ 19.3 µM) | Geometric mean [12]: 2 | MIC [13]: 2 µg/mL (≈ 4.83 µM) | MIC [14]: 4 µg/mL (≈ 9.66 µM) | MIC [17]: 16 µg/mL (≈ 38.6 µM)

Clc1ccc(C2(Cn3ccnc3)OCc3ccc(Cl)cc32)c(Cl)c1 (stereo not given)
MIC [1]: 64 µg/mL (≈ 169 µM) | MIC [2]: < 0.031 µg/mL | MIC [3]: 64 µg/mL (≈ 169 µM) | Geometric mean [4]: <15 | MIC [5]: 8 µg/mL (≈ 21.1 µM) | MIC [6]: 1 µg/mL (≈ 2.63 µM) | Geometric mean [7]: 1.3 | Inhibition [8]: 64% | MIC [9]: 0.5 µg/mL (≈ 1.32 µM) | MIC [10]: 0.5 µg/mL (≈ 1.32 µM) | MIC [11]: 8 µg/mL (≈ 21.1 µM) | Geometric mean [12]: < 0.031 | MIC [13]: < 0.031 µg/mL | MIC [14]: < 0.031 µg/mL | Inhibition [15]: 26%

Clc1ccc(CC2(Cn3ccnc3)OCc3ccccc32)cc1 (stereo not given)
MIC [1]: > 64 µg/mL | MIC [2]: 0.25 µg/mL (≈ 0.77 µM) | MIC [3]: > 64 µg/mL | Geometric mean [4]: >78 | MIC [5]: > 64 µg/mL | MIC [6]: 0.25 µg/mL (≈ 0.77 µM) | Geometric mean [7]: 4.6 | MIC [16]: 0.25 µg/mL (≈ 0.77 µM) | MIC [9]: 4 µg/mL (≈ 12.3 µM) | MIC [10]: 8 µg/mL (≈ 24.6 µM) | MIC [11]: 8 µg/mL (≈ 24.6 µM) | Geometric mean [12]: 0.25 | MIC [13]: 0.25 µg/mL (≈ 0.77 µM) | MIC [14]: 4 µg/mL (≈ 12.3 µM) | MIC [17]: 32 µg/mL (≈ 98.5 µM)

Clc1ccc(C2(Cn3cncn3)OCc3ccccc32)cc1 (stereo not given)
MIC [1]: 64 µg/mL (≈ 205 µM) | MIC [2]: < 0.031 µg/mL | MIC [3]: 32 µg/mL (≈ 103 µM) | Geometric mean [4]: 16 | MIC [5]: 64 µg/mL (≈ 205 µM) | MIC [6]: < 0.031 µg/mL | Geometric mean [7]: <0.57 | MIC [16]: < 0.031 µg/mL | MIC [9]: 1 µg/mL (≈ 3.21 µM) | MIC [10]: 1 µg/mL (≈ 3.21 µM) | MIC [11]: 1 µg/mL (≈ 3.21 µM) | Geometric mean [12]: < 0.02 | MIC [13]: < 0.031 µg/mL | MIC [14]: 1 µg/mL (≈ 3.21 µM) | MIC [17]: 4 µg/mL (≈ 12.8 µM)

c1ccc(C2(Cn3ccnc3)OCc3ccccc32)cc1 (stereo not given)
MIC [1]: 64 µg/mL (≈ 232 µM) | MIC [2]: 0.25 µg/mL (≈ 0.905 µM) | MIC [3]: 64 µg/mL (≈ 232 µM) | Geometric mean [4]: 48 | MIC [5]: 64 µg/mL (≈ 232 µM) | MIC [6]: 0.125 µg/mL (≈ 0.452 µM) | Geometric mean [7]: <5.2 | MIC [16]: < 0.031 µg/mL | MIC [9]: 16 µg/mL (≈ 57.9 µM) | MIC [10]: 16 µg/mL (≈ 57.9 µM) | MIC [11]: 16 µg/mL (≈ 57.9 µM) | Geometric mean [12]: 0.2 | MIC [13]: 0.25 µg/mL (≈ 0.905 µM) | MIC [14]: 8 µg/mL (≈ 28.9 µM) | MIC [17]: 64 µg/mL (≈ 232 µM)

Clc1ccc(C2(Cn3ccnc3)OCc3ccccc32)c(Cl)c1 (stereo not given)
MIC [1]: 32 µg/mL (≈ 92.7 µM) | MIC [2]: < 0.031 µg/mL | MIC [3]: 32 µg/mL (≈ 92.7 µM) | Geometric mean [4]: 7.2 | MIC [5]: 32 µg/mL (≈ 92.7 µM) | MIC [6]: < 0.031 µg/mL | Geometric mean [7]: <0.04 | MIC [16]: 0.063 µg/mL (≈ 0.182 µM) | Inhibition [8]: 94% | MIC [9]: < 0.031 µg/mL | MIC [10]: < 0.031 µg/mL | MIC [11]: < 0.031 µg/mL | Geometric mean [12]: < 0.02 | MIC [13]: < 0.031 µg/mL | MIC [14]: < 0.031 µg/mL | Inhibition [15]: 78% | MIC [17]: 0.5 µg/mL (≈ 1.45 µM)

c1ccc(-c2ccc(C3(Cn4ccnc4)OCc4ccccc43)cc2)cc1 (stereo not given)
MIC [1]: 32 µg/mL (≈ 90.8 µM) | MIC [2]: 0.25 µg/mL (≈ 0.709 µM) | MIC [3]: 16 µg/mL (≈ 45.4 µM) | Geometric mean [4]: 7.2 | MIC [5]: 32 µg/mL (≈ 90.8 µM) | MIC [6]: 0.063 µg/mL (≈ 0.179 µM) | MIC [16]: < 0.031 µg/mL | MIC [9]: 1 µg/mL (≈ 2.84 µM) | MIC [10]: < 0.031 µg/mL | MIC [11]: < 0.031 µg/mL | Geometric mean [12]: 0.16 | MIC [13]: 0.125 µg/mL (≈ 0.355 µM) | MIC [14]: < 0.031 µg/mL | MIC [17]: 8 µg/mL (≈ 22.7 µM)
